Data on four compounds can be found in ChEMBL document CHEMBL1133511, “Contribution of the adenine base to the activity of adenophostin A investigated using a base replacement strategy” (J Med Chem, 2000).

Experiment [1] is described as follows: Tested for equilibrium competition binding to InsP3 receptor in hepatic membranes using 1.3-1.8 nM [3H]Ins(1,4,5)P3 as the radioligand. Format: functional, cell membranes, Rattus norvegicus, Liver, Membrane. A digest of the protocol:
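Rat liver membranes (perfused, homogenized, Percoll-purified), 0.1 mg protein/tube in 50 mM Tris, 1 mM EDTA, pH 8.3, incubated 5 min at 4 °C with [3H]Ins(1,4,5)P3 plus competing ligand; bound separated by centrifugation (20000g, 5 min), counted by scintillation. Kd and Hill coefficient from equilibrium competition; means ± SEM of 4 independent experiments.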

The species named for experiment [2] is Rattus norvegicus. The experiment can be described thus: Tested for concentration of ligand causing half maximal response of Calcium ion release from permeabilised hepatocytes. Format: functional. Particulars: Hepatocyte. The procedure, abridged: (§1)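 Permeabilized rat hepatocytes loaded to steady state with 45Ca2+ (5 min, 37 °C) in cytosol-like medium (140 mM KCl, 20 mM NaCl, 2 mM MgCl2, 1 mM EGTA, 300 µM CaCl2, 20 mM Pipes, pH 7.0) with 1.5 mM ATP, creatine phosphate/kinase, 10 µM FCCP; 1.25 µM thapsigargin added, 30 s later agonist for 60 s; store 45Ca2+ by rapid filtration. Four-parameter logistic fit; means ± SEM, 6-15 experiments.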

The species entered for experiment [3] is Rattus norvegicus. The experiment can be described thus: Tested for percentage of intracellular calcium ion stores released in rat hepatocytes. It is filed as functional, Hepatocyte. The procedure, abridged: as §1

For `O=P(O)(O)O[C@@H]1[C@H](O)[C@@H](O[C@H]2[C@@H](OP(=O)(O)O)[C@H](n3ccnc3)O[C@@H]2CO)O[C@@H](CO)[C@H]1OP(=O)(O)O`, the Ki (in general, a dissociation constant, usually derived from enzyme kinetics or from competition with a known ligand) in experiment [1] was found to be 2.19 nM. In experiment [2], the EC50 (commonly the midpoint of the concentration-response curve) stood at 108 nM. Further, the Max response in experiment [3] was determined as 57%.

Take `Nc1ncnc2c1ncn2[C@@H]1O[C@H](CO)[C@@H](O[C@H]2O[C@@H](CO)[C@@H](OP(=O)(O)O)[C@H](OP(=O)(O)O)[C@@H]2O)[C@H]1OP(=O)(O)O`: affinity in experiment [1] was put at a Ki of 0.45 nM. Further, in experiment [2], the concentration giving a half-maximal response (EC50) worked out at 14 nM. Besides, the Max response in experiment [3] is recorded as 51%.

Compound `O=P(O)(O)O[C@@H]1[C@H](O)[C@@H](O)[C@@H](OP(=O)(O)O)[C@H](OP(=O)(O)O)[C@@H]1O` returned an inhibitory constant (Ki) in experiment [1] of 2.72 nM. In experiment [2], the EC50 came to 119 nM. Also, in experiment [3], the Max response was 55%.

In turn, `O=P(O)(O)O[C@@H]1[C@H](O)[C@@H](O[C@H]2[C@@H](OP(=O)(O)O)[C@H](n3cnc4cncnc43)O[C@@H]2CO)O[C@@H](CO)[C@H]1OP(=O)(O)O` [PURINOPHOSTIN] showed an inhibitory constant (Ki) in experiment [1] of 0.8 nM. Besides, the EC50 in experiment [2] was 18 nM. In addition, the Max response in experiment [3] was 52%.
